# Screens from PubChem BioAssay.
# hERG protect: hERG (human) protection from proarrhythmic block; Q12809; CHO-hERG, FluxOR thallium flux, dofetilide IC70 present; activation (rescue from dofetilide block), less the hit threshold, % at 10 µM; 310,000 compounds, 0.51% hits;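 active means activation above the mean of controls blocked by dofetilide plus 5 SD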;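 further: thallium influx through hERG after potassium depolarization seen as dye fluorescence rise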
# KCNK3 inh: human KCNK3 channel inhibition, primary screen | CHO-KCNK3 thallium flux, FluxOR fluorescence; stronger effect = lower value | O14649 | 340,000 compounds, 0.84% hits | B-score at 10 µM;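 active means B-score under library mean minus 4 SD, starting fluorescence ratio at most library mean plus 5 SD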;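 further: more negative B-score means stronger inhibition of thallium flux through KCNK3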
# KCNK9 inh: human KCNK9 channel inhibition; Q9NPC2; HEK293 KCNK9, FluxOR thallium flux fluorescence; stronger effect = lower value; B-score at 10 µM; 310,000 compounds, 1.2% hits; AID 488922;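 active means ratio B-score over 3 SD below the library mean, with starting fluorescence within 5 SD of its mean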;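 further: negative B-score means less thallium flux so channel inhibition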
# KCNQ1 pot: potentiators or activators of human KCNQ1 potassium channel | B-score at 10 µM | 310,000 compounds, 0.35% hits | AID 2648 | CHO-K1 KCNQ1, thallium flux FluxOR fluorescence; stronger effect = higher value;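 active means fluorescence ratio B-score, a plate-corrected score, at least three library SD, with initial intensity B-score within 5 SD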
# Target sequence (P51787 whole entry, looked up): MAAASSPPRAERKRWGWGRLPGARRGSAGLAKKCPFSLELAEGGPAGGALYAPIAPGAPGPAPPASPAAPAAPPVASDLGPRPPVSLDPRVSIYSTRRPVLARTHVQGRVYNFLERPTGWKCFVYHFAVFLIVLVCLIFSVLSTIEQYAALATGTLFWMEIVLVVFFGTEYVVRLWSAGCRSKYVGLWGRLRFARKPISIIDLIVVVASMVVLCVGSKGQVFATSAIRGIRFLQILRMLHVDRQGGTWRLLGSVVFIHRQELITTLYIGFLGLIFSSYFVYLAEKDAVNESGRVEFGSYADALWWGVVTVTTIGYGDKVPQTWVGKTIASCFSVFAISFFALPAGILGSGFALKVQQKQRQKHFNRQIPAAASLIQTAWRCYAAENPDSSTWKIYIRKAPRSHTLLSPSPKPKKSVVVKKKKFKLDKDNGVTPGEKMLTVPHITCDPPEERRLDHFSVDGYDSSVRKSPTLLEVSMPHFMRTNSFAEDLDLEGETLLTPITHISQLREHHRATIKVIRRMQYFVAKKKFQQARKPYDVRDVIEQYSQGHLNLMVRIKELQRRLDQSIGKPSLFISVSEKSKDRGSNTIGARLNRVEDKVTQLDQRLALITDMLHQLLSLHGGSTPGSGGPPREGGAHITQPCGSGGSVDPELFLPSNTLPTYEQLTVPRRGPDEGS
#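 Assay system: CHO-K1 cells stably expressing KCNQ1. Medium: assay buffer for compound exposure, DMSO matched across wells. Timing: 37 °C overnight plating, 90-min dark dye load, 20-min compound pretreatment. Signal: kinetic FluxOR fluorescence, 10 s baseline plus 110 s post-stimulus.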
# KCNQ1 inh: inhibitors of human KCNQ1 potassium channel; CHO-K1 KCNQ1, FluxOR thallium flux fluorescence; stronger effect = higher value; 310,000 compounds, 1.3% hits; B-score at 10 µM; AID 2642;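 active means compounds whose thallium flux B-score, printed positive for inhibition, exceeds three library SD while starting fluorescence stays within three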;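 further: channel opened by potassium depolarization with thallium stimulus after 20 min compound exposure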
# * = called active by the depositor; i = inactive; / = not tested or not shown. A selection: hits, their analogues and other compounds. The true share with any hit is near 3.1%.
SMILES,hERG protect,KCNK3 inh,KCNK9 inh,KCNQ1 pot,KCNQ1 inh
Cc1ccc(NS(=O)(=O)c2ccc(OCC(=O)NCc3cccnc3)cc2)cc1,-11,i,i,i,i
OC(c1ccc(F)cc1)(C1CCCCC1)C(CN1CCOCC1)c1ccccc1 (configuration not stated),-7,i,i,i,8*
COc1ccc(OC(=O)N2C/C(=C/c3ccccc3)C(=O)/C(=C\c3ccccc3)C2)cc1,/,i,/,/,/
O=C(Oc1cc(Cl)cc(Cl)c1)c1cnc2n(c1=O)CCS2,-11,i,i,i,i
CC(C)C(=O)Nc1nnc(SCC(=O)NC2CCCC2)s1,-5,i,i,i,i
O=C(NN1C(=O)C2C(c3ccccc3)C=CC(c3ccccc3)C2C1=O)c1ccccc1 (configuration not stated),8.6*,i,-7.8*,i,i
COCCn1c(-c2ccc(OC)cc2)cnc1SCC(=O)Nc1cccc2ccccc12,-13,i,i,i,i
COc1ccccc1CC(=O)N1CCN(c2ccccc2F)CC1,-12,i,i,i,i
CCOC(=O)C1=C(C)N=c2s/c(=C/c3ccccc3)c(=O)n2C1c1ccc(OC)c(OC)c1 (configuration not stated),-3,i,i,i,i
CCn1c(SCC(=O)OC(C)C)nnc1-c1ccccc1OC,-5,i,i,i,i
Cc1ccc(NC(=O)C(C)c2cccc(C(=O)c3ccccc3)c2)cc1O (configuration not stated),-15,i,i,i,8*
Cc1ccc(C(C)C)cc1NC(=O)Nc1ccc([N+](=O)[O-])cc1,-8,i,i,i,7*
CC(=O)Nc1ccc(NC(=O)COC(=O)c2c3c(nc4ccccc24)CCN(Cc2ccccc2)C3)cc1,-8,i,i,i,i
O=C(Nc1cccc(Cl)c1)N1CCN2C(=O)c3ccccc3C12c1ccccc1 (configuration not stated),-11,i,i,i,11*
CCOc1ccc(CCNC(=O)CCc2nnc3ccc(N4CCCCC4)nn23)cc1OCC,-11,i,i,i,i
CCCC(=O)Nc1cccc(-c2nc3ccccc3c(=O)o2)c1,1,i,i,i,i
CC(c1ccccc1)N(CCC(c1ccccc1)C1CCOC(C)(C)C1)C(=O)c1ccco1 (configuration not stated),-37,i,i,i,9*
Clc1ccc(-c2nnc(-c3ccco3)o2)cc1,-5,i,i,i,i
CCCn1c2c(c(O)c(C(=O)Nc3nccs3)c1=O)CCCC2,-3,i,-6.6*,i,i
CSc1nc(-c2ccccc2)nn1S(=O)(=O)c1ccccc1,-16,i,i,i,i
Cc1ccc(S(=O)(=O)N(C)C)cc1-n1c(SCC(=O)Nc2ccc(F)cc2Cl)nc2ccccc2c1=O,-7,i,-8*,i,i
CN(C)S(=O)(=O)c1cccc(NC(=O)c2ccccc2OCc2ccc(F)cc2)c1,-5,i,-7.3*,i,i
Cn1c(O)c(N=NC(=S)Nc2ccccc2F)c2cc(S(=O)(=O)N3CCOCC3)ccc21,11*,i,i,i,i
COc1ccc(C(CC(=O)O)NC(=O)C(c2ccccc2)c2ccccc2)cc1 (configuration not stated),11*,i,i,i,i
CC1Cc2ccccc2N1c1ncnc2c1nnn2Cc1ccccc1 (configuration not stated),-10,i,i,i,i
SMILES,hERG protect,KCNK3 inh,KCNK9 inh,KCNQ1 pot,KCNQ1 inh
Cc1ccc(S(=O)(=O)NC(C)C(=O)NC2CCCCCC2)cc1 (configuration not stated),-6,i,i,i,i
COc1ccc(Br)c(/C=N/NC(=O)COc2ccc(-c3ccccc3)cc2)c1,-13,-9.2*,i,i,i
CC(C)C(=O)Nc1ncc(C(F)(F)F)cc1Cl,-8,i,i,i,i
CC(=O)Nc1cccc(NC(=O)c2cccc3cccnc23)c1,-18,i,i,i,i
Cc1c(C(=O)N(C)C(C)c2ccccn2)oc2c(F)cccc12 (configuration not stated),-4,i,i,i,i
COc1ccc(C(=O)n2nc(C)cc2Nc2ccccc2)cc1,-4,i,-7.4*,i,i
CSC(=S)N/N=C(\C)c1ccccc1,20*,i,i,45*,i
CC(C)COc1ccc(CNC(=S)Nc2ccccc2)cc1Cl,-6,i,i,i,i
O=C(CCc1ccccc1)n1nc(-c2ccco2)nc1SCc1ccccc1,/,i,/,/,/
Cn1cccc1C(=O)NC(=O)COC(=O)c1cc(Cl)ccc1[N+](=O)[O-],-9,i,i,i,i
Cc1nc(-c2ccc(NC(=O)Cc3ccccc3)cc2)cs1,2,i,i,8*,i
COc1cc(NC(=S)N2CCC(C(O)(c3ccccc3)c3ccccc3)CC2)cc(OC)c1,-3,i,i,23*,i
O=C(Nc1cc(C(F)(F)F)ccc1Cl)C(NCc1ccccc1)c1ccccc1 (configuration not stated),-21,i,-7.1*,i,11*
CC1(C)CC(=O)C2=C(C1)OC(N)=C(C#N)C2c1cc2c(cc1[N+](=O)[O-])OCO2 (configuration not stated),-24,i,i,i,10*
CCc1nn2cc(C(=O)c3cc(Cl)ccc3O)cnc2c1-c1ccc(F)cc1,-10,i,i,i,8*
CCc1noc(C)c1C(=O)Nc1ccc(C(F)(F)F)cc1,-4,i,i,i,i
NC(=S)N=Nc1c(O)n(Cc2ccc(Br)cc2)c2ccccc12,15*,i,i,i,i
O=[N+]([O-])c1ccc(NNC(=S)Nc2ccc(F)cc2)cc1,-7,i,i,i,7*
Cc1ccc(C)c(-c2cc(C(=O)Nc3sc(C)c(C)c3C(N)=O)c3ccccc3n2)c1,-16,i,i,i,6*
CC(=O)c1ccc(NC(=O)Nc2ccncc2)cc1,4.8*,i,i,i,i
CCOC(=O)C1=C(CSc2nc3c(cc2C#N)CN(C)CC3)OC(N)=C(C#N)C1c1ccc(Cl)cc1 (configuration not stated),-7,i,i,i,i
COC(=O)c1cc2sccc2n1Cc1nc(-c2ccc(OC)cc2)oc1C,-12,i,i,i,i
